Measurements published in ChEMBL document CHEMBL3352024, “A new series of HAPs as anti-HBV agents targeting at capsid assembly” (Bioorg Med Chem Lett, 2014).
Activity calls are given as the source filed them. No cut-off for these calls is given here.

What was measured:
[1] = Cytotoxicity against human HepG2.2.15 cells after 48 hrs; format: cell-based; settings: hepg2 2.2.15, 48 h
Outline: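 HepG2.2.15 cells exposed to compounds for 48 h; cell viability then determined as the cytotoxicity read-out.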

[2] = test system: Hepatitis B virus; assay: Antiviral activity against hepatitis B virus infected in human HepG2.2.15 cells assessed as inhibition of viral replication; format: functional, organism-based; settings: hepg2 2.2.15
[3] = test system: hepatitis B virus; assay: (§1) Selectivity index, ratio of TC50 for human HepG2.2.15 cells to IC50 for hepatitis B virus infected in human HepG2.2.15 cells; format: toxicity, cell-based; settings: HepG2.2.15 cells, read-out: Selectivity Index
[4] = as §1; format: toxicity, cell-based
[5] = target: Core antigen (Hepatitis B virus) (UniProt Q03732); assay: Inhibition of hepatitis B virus capsid assembly after 24 hrs by HPLC analysis
Sequence of Core antigen (Hepatitis B virus) (Q03732 as listed by the source): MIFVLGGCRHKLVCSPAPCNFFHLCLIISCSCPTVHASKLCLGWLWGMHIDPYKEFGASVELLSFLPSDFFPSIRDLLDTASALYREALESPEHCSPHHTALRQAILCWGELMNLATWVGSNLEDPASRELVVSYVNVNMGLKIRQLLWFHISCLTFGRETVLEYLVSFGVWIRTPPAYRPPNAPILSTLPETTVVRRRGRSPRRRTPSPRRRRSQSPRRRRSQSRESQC
Outline: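 Cp149 capsid protein is mixed with compound in 2× assembly buffer and incubated 24 h. Reactions are analysed by size-exclusion chromatography on an HPLC with autoinjection, on a column equilibrated in 100 mM HEPES pH 7.5, 300 mM NaCl at 0.6 ml/min. Recovered protein is assigned to void (8.5 min), capsid (9.5 min) and dimer (12.5 min) peaks.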

[6] = test system: Hepatitis B virus; assay: Inhibition of hepatitis B virus capsid cp149 assembly assessed as reduction in dimer formation at capsid-compound ratio of 1:2 to 1:4 after 24 hrs by HPLC analysis

Row | IC50 [2] [µmol] | Structure (SMILES) | TC0 [1] [µmol] | TC50 [1] [µmol] | selectivity ratio [3] | Selectivity Index [4] | inhibition [5] | inhibition [6]
1 | 6.71 | CCOC(=O)C1=C(CN2CCN(CC)CC2)NC(c2c(F)cc(F)cc2F)=NC1c1ccc(F)cc1Cl (stereo not drawn) | 13.78 | 41.3 | 6.16 |  |  | 
2 | 6.66 | CCOC(=O)C1=C(CN(CCO)CCO)NC(c2c(F)cc(F)cc2F)=NC1c1ccc(F)cc1Cl (stereo not drawn) | 13.98 | 54.02 | 8.11 |  |  | 
3 | 7.55 | CCOC(=O)C1=C(CN2CCN(C)CC2)NC(c2c(F)cc(F)cc2F)=NC1c1ccc(F)cc1Cl (stereo not drawn) | 14.1 | 98.74 | 13.1 |  |  | 
4 | 9.56 | CCOC(=O)C1=C(CN2CCC(C)CC2)NC(c2c(F)cc(F)cc2F)=NC1c1ccc(F)cc1Cl (stereo not drawn) | 4.65 | 32.98 |  |  |  | 
5 | 4.35 | CCOC(=O)C1=C(CN2CCOCC2)NC(c2c(F)cc(F)cc2N2CCOCC2)=NC1c1ccc(F)cc1Cl (stereo not drawn) | 12.81 | 55.25 | 12.7 |  |  | 
6 | 10.24 | CCOC(=O)C1=C(CN2CCCCC2)NC(c2c(F)cc(F)cc2F)=NC1c1ccc(F)cc1Cl (stereo not drawn) | 14.56 | 25.21 | 2.46 |  |  | 
7 | 5.74 | CCOC(=O)C1=C(CN2CCNC(=O)C2)NC(c2c(F)cc(F)cc2F)=NC1c1ccc(F)cc1Cl (stereo not drawn) | 4.7 | 32.85 | 5.72 |  |  | 

Second part, the compound before the results:

Row | Structure (SMILES) | IC50 [2] [µmol] | TC0 [1] [µmol] | TC50 [1] [µmol] | selectivity ratio [3] | Selectivity Index [4] | inhibition [5] | inhibition [6]
8 | CCOC(=O)C1=C(CN2CCN(C(=O)OCC)CC2)NC(c2c(F)cc(F)cc2F)=NC1c1ccc(F)cc1Cl (stereo not drawn) |  | 4.22 | 29.6 |  |  |  | 
9 | CCOC(=O)C1=C(CN2CCCC2)NC(c2c(F)cc(F)cc2F)=NC1c1ccc(F)cc1Cl (stereo not drawn) |  | 14.96 | 77.29 |  |  |  | 
10 | CCOC(=O)C1=C(CN2CCOCC2)NC(c2c(F)cc(F)cc2F)=NC1c1ccc(F)cc1Cl (stereo not drawn) [listing 1 of 2 here] | 10.57 | 4.83 | 33.75 |  | 3.19 |  | 
11 | CCCN1CCN(CC2=C(C(=O)OCC)C(c3ccc(F)cc3Cl)N=C(c3c(F)cc(F)cc3F)N2)CC1 (stereo not drawn) |  | 4.45 | 31.25 |  |  |  | 
12 | CCOC(=O)C1=C(CN2CCSCC2)NC(c2c(F)cc(F)cc2F)=NC1c1ccc(F)cc1Cl (stereo not drawn) |  | 4.68 | 32.73 |  |  |  | 
13 | CCOC(=O)C1=C(CN2CCOCC2)NC(c2c(F)cc(F)cc2F)=NC1c1ccc(F)cc1Cl (stereo not drawn) [listing 2 of 2 here] |  |  |  |  |  | Active | Active
14 | Nc1ccn([C@@H]2CS[C@H](CO)O2)c(=O)n1 [LAMIVUDINE] | 14.17 | 0.82 | 5.75 |  |  |  | 
15 | CCOC(=O)C1=C(CN2CCOCC2)NC(c2c(F)cc(F)cc2F)=NC1c1ccc(F)cc1Cl.Cl (stereo not drawn) | 2.35 | 4.51 | 31.48 |  | 13.37 |  | 
